From ChEMBL document CHEMBL1142664, “Synthesis and biological evaluation of a new series of 2,3,5-substituted [1,2,4]-thiadiazoles as modulators of adenosine A1 receptors and their molecular mechanism of action” (J Med Chem, 2005) come the findings set out here.

The target of test [1] is T1, Adenosine receptor A1 (Homo sapiens) (UniProt P30542).
T1 sequence (whole entry): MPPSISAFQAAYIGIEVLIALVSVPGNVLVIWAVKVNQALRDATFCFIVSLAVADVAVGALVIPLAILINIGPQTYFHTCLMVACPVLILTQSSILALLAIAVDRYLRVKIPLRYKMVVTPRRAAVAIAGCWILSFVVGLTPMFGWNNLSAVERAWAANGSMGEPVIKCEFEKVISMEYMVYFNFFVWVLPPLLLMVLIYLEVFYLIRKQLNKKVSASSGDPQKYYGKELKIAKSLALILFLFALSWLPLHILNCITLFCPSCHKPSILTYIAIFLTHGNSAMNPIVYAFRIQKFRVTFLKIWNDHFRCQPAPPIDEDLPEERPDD
In words: Inhibition of [3H]CCPA binding to human Adenosine A1 receptor at 10e-6 M. The method in brief: (§1)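 Human A1 receptors expressed in CHO-cell membranes, incubated 60 min at 25 °C in 50 mM Tris-HCl (pH 7.4) with the compound at a fixed concentration. Conditions were [3H]CCPA ~1.0 nM with 20 µg protein, or [3H]DPCPX ~1.6 nM with 10 µg protein. Nonspecific binding was defined with 10 µM DPCPX, and samples were filtered and counted. Results are % specific binding remaining, as means of three experiments in duplicate.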

In test [2] the target is T1, Adenosine receptor A1 (Homo sapiens). In words: Inhibition of [3H]CCPA binding to human Adenosine A1 receptor at 10e-7 M. In short, it runs like this:
as §1

For test [3] the target is unchanged. Nature of the test: Inhibition of [3H]DPCPX binding to human Adenosine A1 receptor at 10e-6 M. In short, it runs like this: as §1
Test [4] shares this target. In words: Dissociation constant for [3H]-CCPA binding to Adenosine A1 receptor in the presence of compound. In short, it runs like this: (§2)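 Kinetics on membranes (30 µg) from CHO cells expressing recombinant human A1 receptors, using [3H]CCPA at 1 nM, with or without compound. Association was started by adding membranes to the radioligand. For dissociation, membranes were preloaded with radioligand for 60 min at 25 °C, then 100 µM 8-cyclopentyltheophylline was added. Bound ligand was separated by GF/B filtration and counted by scintillation; t1/2 and rate constants were derived.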

For test [5] the target is unchanged. Nature of the test: Association constant for [3H]CCPA binding to Adenosine A1 receptor in the presence of compound. In short, it runs like this: as §2
Test [6] has the same target. In words: Association half life for [3H]-CCPA binding to Adenosine A1 receptor in the presence of compound. The method in brief: as §2
For test [7] the target is unchanged. In words: Dissociation half life for [3H]CCPA binding to Adenosine A1 receptor in the presence of compound. In short, it runs like this:
as §2

For test [8] the target is unchanged. In words: Dissociation half life of [3H]CCPA binding to Adenosine A1 receptor. The method in brief: as §2
Test [9] has the same target. Nature of the test: Association half life for [3H]CCPA binding to Adenosine A1 receptor in the presence of compound. In short, it runs like this:
as §2

On to `C/N=c1/nc(-c2ccccc2)n(-c2cccc(C)c2)s1`, for which the Specific binding in [1] turned out to be 23%; in [2], 96%; in [3], 132%.

For `CCCC/N=c1/nc(-c2ccccc2)n(-c2ccccc2)s1`, the Specific binding came to 27% in [1], 101% in test [2] and 126% in test [3].

As for `CC/N=c1/nc(-c2ccccc2)n(-c2ccccc2)s1`, the results for the Specific binding in test [1], in [2] and in test [3] were 20%, 99% and 134%, respectively.

`C/N=c1\nc(C2C=CC=CC2)n(C2C=CC=CC2)s1` (configuration not stated): in [4], the Koff is 0.000933 s⁻¹. Besides, in test [5], the k on amounted to 5.83e+06 M⁻¹ s⁻¹. Also, the values for the T1/2 in [6] and in test [7] were 2 min and 12.4 min, respectively. In addition, the Specific binding in [1] was 16%; in [2] it was 97%; in [3], 122%.

Consider `c1ccc(-c2n/c(=N/C3CCCC3)sn2-c2ccccc2)cc1`, for which the Koff in test [4] is 0.000967 s⁻¹. Further, the k on in test [5] is 4.17e+06 M⁻¹ s⁻¹. In addition, the T1/2 in [8] came out at 12 min; in test [9] it was 2.9 min. For the same compound, the Specific binding in test [1] was found to be 25%; in test [2], 100%; in test [3] it was 123%.

Turning to `Cc1cccc(-n2s/c(=N\c3ccccc3)nc2-c2ccccc2)c1`, the Specific binding in test [1] was 89%; in [2], 96%; in test [3], 107%.

`CCC/N=c1/nc(-c2ccccc2)n(-c2cccc(C)c2)s1`: the Specific binding in [1] is 29%; in test [2] it was 97%; in test [3] it was 126%.

For `Cc1cccc(-n2s/c(=N\Cc3ccccc3)nc2-c2ccccc2)c1`, the Specific binding in test [1] came out at 66%; in [2], 99%; in [3], 116%.

On to `CCC/N=c1/nc(-c2ccccc2)n(-c2ccccc2)s1`, for which the Specific binding in test [1] is 26%; in [2], 98%; in test [3], 135%.

`Cc1cccc(-n2s/c(=N/CCCO)nc2-c2ccccc2)c1`: the figures for the Specific binding in test [1], in test [2] and in test [3] were 29%, 97% and 142%, respectively.

On to `CCCC/N=c1/nc(-c2ccccc2)n(-c2cccc(C)c2)s1`, for which the results for the Specific binding in test [1], in [2] and in [3] were 36%, 99% and 114%, respectively.

For the compound `CC/N=c1/nc(-c2ccccc2)n(-c2cccc(C)c2)s1`, the Specific binding came out at 24% in test [1], 100% in [2] and 125% in test [3].

For the compound `Cc1cccc(-n2s/c(=N\C(C)C)nc2-c2ccccc2)c1`, the Specific binding in test [1] stood at 29%; in test [2], 100%; in test [3], 121%.

In the case of `OCCC/N=c1/nc(-c2ccccc2)n(-c2ccccc2)s1`, the Specific binding in [1] was 27%; in [2] it was 106%; in test [3], 127%.

`CC(C)/N=c1/nc(-c2ccccc2)n(-c2ccccc2)s1`: the Specific binding in test [1] worked out at 23%; in [2], 97%; in test [3] it was 126%.

Consider `c1ccc(C/N=c2\nc(-c3ccccc3)n(-c3ccccc3)s2)cc1`, for which the Specific binding in test [1] came out at 43%; in test [2] it was 101%; in test [3], 124%.

For the compound `c1ccc(/N=c2/nc(-c3ccccc3)n(-c3ccccc3)s2)cc1`, the Specific binding in test [1] was found to be 66%; in [2], 104%; in [3], 106%.

As for `Cc1cccc(-n2s/c(=N/C3CCCC3)nc2-c2ccccc2)c1`, the Specific binding was 35% in test [1], 96% in [2] and 101% in test [3].
